{"source": "paper PMC5814546", "about": "(Clinical Pharmacokinetics, 2017)", "key": {"[1]": {"test": "Safety and tolerability, capsule and tablet multiple ascending dose study", "assay_type": "in vivo, human", "in_short": "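Double-blind study; 12 per cohort randomized 3:1 to ALZ-801 or placebo. Cohort A fasted capsule: 171 mg once on day 1, twice daily days 2–7, then 256.5 mg days 8–14. Cohort D tablet 265 mg, ages 60–75, fed 30 min pre-dose: once day 1, twice daily days 2–6, once day 7. AEs recorded until follow-up call and coded by MedDRA v18.1.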"}, "[2]": {"test": "Safety and tolerability, tablet single ascending dose study", "assay_type": "in vivo, human"}, "[3]": {"conditions": "Part 1: Cohort A, 171 and 256.5 mg capsule, fasted"}, "[4]": {"conditions": "Part 1: Cohort B, 256.5 and 340 mg capsule, fasted"}, "[5]": {"conditions": "Part 1: Cohort C, 256.5 and 340 mg capsule, fed"}, "[6]": {"conditions": "Part 2: Cohort D, 265 mg tablet, fed"}, "[7]": {"conditions": "Week 1, Cohort A 171 mg bid, capsule, fasted"}, "[8]": {"conditions": "Week 1, Cohort B 256.5 mg bid, capsule, fasted"}, "[9]": {"conditions": "Week 1, Cohort C 256.5 mg bid, capsule, fed"}, "[10]": {"conditions": "Week 1, Cohort D 265 mg bid, tablet, fed"}, "[11]": {"conditions": "Week 2, Cohort A 256.5 mg qd, capsule, fasted"}, "[12]": {"conditions": "Week 2, Cohort B 340 mg qd, capsule, fasted"}, "[13]": {"conditions": "Week 2, Cohort C 340 mg bid, capsule, fed"}, "[14]": {"conditions": "Regimen A: 171 mg tablet, fasted, n = 10"}, "[15]": {"conditions": "Regimen B: 205 mg tablet, fasted, n = 11"}, "[16]": {"conditions": "Regimen C: 205 mg tablet, fed, n = 12"}}}
{"smiles": "CC(C)[C@H](N)C(=O)NCCCS(=O)(=O)O", "note": "[ALZ-801, 3-(L-valyl) amino-1-propanesulfonic acid]", "values": [{"measurement": "incidence of TEAEs", "setting": "[1]; 265 mg twice daily, fed state", "result": "equivalent to placebo"}, {"measurement": "total number of TEAEs", "setting": "[1]; ALZ-801 dosing in the fasting state", "result": 65}, {"measurement": "No. of deaths (all causes)", "setting": "[1]; [3]", "result": 0}, {"measurement": "No. of deaths resulting from AEs", "setting": "[1]; [3]", "result": 0}, {"measurement": "Subjects affected by SAE/exposed", "setting": "[1]; [3]", "result": "0/9"}, {"measurement": "No. of deaths (all causes)", "setting": "[1]; [4]", "result": 0}, {"measurement": "No. of deaths resulting from AEs", "setting": "[1]; [4]", "result": 0}, {"measurement": "Subjects affected by SAE/exposed", "setting": "[1]; [4]", "result": "0/9"}, {"measurement": "No. of deaths (all causes)", "setting": "[1]; [5]", "result": 0}, {"measurement": "No. of deaths resulting from AEs", "setting": "[1]; [5]", "result": 0}, {"measurement": "Subjects affected by SAE/exposed", "setting": "[1]; [5]", "result": "0/9"}, {"measurement": "No. of deaths (all causes)", "setting": "[1]; [6]", "result": 0}, {"measurement": "No. of deaths resulting from AEs", "setting": "[1]; [6]", "result": 0}, {"measurement": "Subjects affected by SAE/exposed", "setting": "[1]; [6]", "result": "0/9"}, {"measurement": "TEAEs: Nausea", "setting": "[1]; [7]", "result": "3 (33.3) cases (%)"}, {"measurement": "TEAEs: Vomiting", "setting": "[1]; [7]", "result": "0 cases (%)"}, {"measurement": "TEAEs: Nausea", "setting": "[1]; [8]", "result": "4 (44.4) cases (%)"}, {"measurement": "TEAEs: Vomiting", "setting": "[1]; [8]", "result": "2 (22.2) cases (%)"}, {"measurement": "TEAEs: Nausea", "setting": "[1]; [9]", "result": "5 (55.6) cases (%)"}, {"measurement": "TEAEs: Vomiting", "setting": "[1]; [9]", "result": "2 (22.2) cases (%)"}, {"measurement": "TEAEs: Nausea", "setting": "[1]; [10]", "result": "3 (33.3) cases (%)"}, {"measurement": "TEAEs: Vomiting", "setting": "[1]; [10]", "result": "1 (11.1) cases (%)"}, {"measurement": "TEAEs: Nausea", "setting": "[1]; [11]", "result": "3 (33.3) cases (%)"}, {"measurement": "TEAEs: Vomiting", "setting": "[1]; [11]", "result": "0 cases (%)"}, {"measurement": "TEAEs: Nausea", "setting": "[1]; [12]", "result": "0 cases (%)"}, {"measurement": "TEAEs: Vomiting", "setting": "[1]; [12]", "result": "2 (22.2) cases (%)"}, {"measurement": "TEAEs: Nausea", "setting": "[1]; [13]", "result": "0 cases (%)"}, {"measurement": "TEAEs: Vomiting", "setting": "[1]; [13]", "result": "0 cases (%)"}, {"measurement": "tolerability", "setting": "[1]; doses of up to 340 mg twice daily", "result": "well tolerated"}, {"measurement": "Chills", "setting": "[2]; [14]", "result": 0}, {"measurement": "Flatulence", "setting": "[2]; [14]", "result": 0}, {"measurement": "Flushing", "setting": "[2]; [14]", "result": 0}, {"measurement": "Gastrointestinal disorders", "setting": "[2]; [14]", "result": 4}, {"measurement": "General disorders and administration site conditions", "setting": "[2]; [14]", "result": 0}, {"measurement": "Headache", "setting": "[2]; [14]", "result": 0}, {"measurement": "Nausea", "setting": "[2]; [14]", "result": 4}, {"measurement": "Nervous system disorders", "setting": "[2]; [14]", "result": 0}, {"measurement": "Somnolence", "setting": "[2]; [14]", "result": 0}, {"measurement": "Subjects reporting AEs", "setting": "[2]; [14]", "result": 4}, {"measurement": "Vascular disorders", "setting": "[2]; [14]", "result": 0}, {"measurement": "Vomiting", "setting": "[2]; [14]", "result": 1}, {"measurement": "Chills", "setting": "[2]; [15]", "result": 0}, {"measurement": "Flatulence", "setting": "[2]; [15]", "result": 0}, {"measurement": "Flushing", "setting": "[2]; [15]", "result": 0}, {"measurement": "Gastrointestinal disorders", "setting": "[2]; [15]", "result": 4}, {"measurement": "General disorders and administration site conditions", "setting": "[2]; [15]", "result": 0}, {"measurement": "Headache", "setting": "[2]; [15]", "result": 0}, {"measurement": "Nausea", "setting": "[2]; [15]", "result": 4}, {"measurement": "Nervous system disorders", "setting": "[2]; [15]", "result": 0}, {"measurement": "Somnolence", "setting": "[2]; [15]", "result": 0}, {"measurement": "Subjects reporting AEs", "setting": "[2]; [15]", "result": 4}, {"measurement": "Vascular disorders", "setting": "[2]; [15]", "result": 0}, {"measurement": "Vomiting", "setting": "[2]; [15]", "result": 1}, {"measurement": "Chills", "setting": "[2]; [16]", "result": 0}, {"measurement": "Flatulence", "setting": "[2]; [16]", "result": 0}, {"measurement": "Flushing", "setting": "[2]; [16]", "result": 0}, {"measurement": "Gastrointestinal disorders", "setting": "[2]; [16]", "result": 0}, {"measurement": "General disorders and administration site conditions", "setting": "[2]; [16]", "result": 0}, {"measurement": "Headache", "setting": "[2]; [16]", "result": 0}, {"measurement": "Nausea", "setting": "[2]; [16]", "result": 0}, {"measurement": "Nervous system disorders", "setting": "[2]; [16]", "result": 0}, {"measurement": "Somnolence", "setting": "[2]; [16]", "result": 0}, {"measurement": "Subjects reporting AEs", "setting": "[2]; [16]", "result": 0}, {"measurement": "Vascular disorders", "setting": "[2]; [16]", "result": 0}, {"measurement": "Vomiting", "setting": "[2]; [16]", "result": 0}, {"measurement": "Subjects reporting AEs", "setting": "[2]; Regimen D: 342 mg (2 × 171 mg tablets), fed, n = 12", "result": 3}, {"measurement": "Chills", "setting": "[2]; Regimen D: 342 mg, fed, n = 12", "result": 0}, {"measurement": "Flatulence", "setting": "[2]; Regimen D: 342 mg, fed, n = 12", "result": 0}, {"measurement": "Flushing", "setting": "[2]; Regimen D: 342 mg, fed, n = 12", "result": 0}, {"measurement": "Gastrointestinal disorders", "setting": "[2]; Regimen D: 342 mg, fed, n = 12", "result": 3}, {"measurement": "General disorders and administration site conditions", "setting": "[2]; Regimen D: 342 mg, fed, n = 12", "result": 0}, {"measurement": "Headache", "setting": "[2]; Regimen D: 342 mg, fed, n = 12", "result": 0}, {"measurement": "Nausea", "setting": "[2]; Regimen D: 342 mg, fed, n = 12", "result": 3}, {"measurement": "Nervous system disorders", "setting": "[2]; Regimen D: 342 mg, fed, n = 12", "result": 0}, {"measurement": "Somnolence", "setting": "[2]; Regimen D: 342 mg, fed, n = 12", "result": 0}, {"measurement": "Vascular disorders", "setting": "[2]; Regimen D: 342 mg, fed, n = 12", "result": 0}, {"measurement": "Vomiting", "setting": "[2]; Regimen D: 342 mg, fed, n = 12", "result": 0}, {"measurement": "onset of nausea", "setting": "[2]; following fasted dosing", "result": "0.5 to 1", "unit": "h"}, {"measurement": "onset of nausea", "setting": "[2]; following fed dosing", "result": "1.5 to 2.5", "unit": "h"}, {"measurement": "tolerability", "setting": "[2]; tablet SAD study (Study 3)", "result": "well tolerated"}]}
